# An excerpt weighted towards active compounds, which were near 1.3% of everything screened.
# FAS TE block – FAS thioesterase domain inhibitors, primary screen, biochemical, fluorescence intensity, uHTS; AID 602261, 2012; actives 0.67% (n = 360,000); recombinant FAS-TE, OMFH fluorogenic substrate, fluorescence endpoint; inhibition, % at 15 µM; Fatty acid synthase (Homo sapiens), P49327;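 active = compounds whose normalised, plate-corrected inhibition of enzyme fluorescence in the single-dose primary screen is 50% or more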;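 also: 0% = DMSO with enzyme and 100% = substrate without enzyme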
# SKN-1 block – suppressors of acrylamide-induced Pgst-4::GFP reporter in worms, primary screen, SKN-1 inhibitor project, whole organism, uHTS, GFP/RFP fluorescence ratio, strain VP596; AID 624304, 2012; actives 0.49% (n = 360,000); inhibition, % at 21.8 µM; C. elegans VP596 Pgst-4::GFP/RFP ratio, 24 h;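 active = interference check ratio from 0.5 to 1.5 plus GFP to RFP signal ratio inhibition reaching or exceeding a fixed threshold, cut at about 30% in these data, passing the limit was not always enough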
# DAGLB inh – DAGLB lipase inhibitors, primary screen, biochemical, fluorescence, HTS; Diacylglycerol lipase-beta (Homo sapiens), Q8NCG7; AID 504411, 2011; inhibition, % at 5.17 µM; actives 0.059% (n = 340,000); HEK293T DAGLB membrane lysate, EnzChek fluorogenic substrate; in the data active = inhibition above about 34%;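 also: 0% = enzyme with vehicle and 100% = wells lacking enzyme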
# Target sequence (Q8NCG7 whole entry, looked up): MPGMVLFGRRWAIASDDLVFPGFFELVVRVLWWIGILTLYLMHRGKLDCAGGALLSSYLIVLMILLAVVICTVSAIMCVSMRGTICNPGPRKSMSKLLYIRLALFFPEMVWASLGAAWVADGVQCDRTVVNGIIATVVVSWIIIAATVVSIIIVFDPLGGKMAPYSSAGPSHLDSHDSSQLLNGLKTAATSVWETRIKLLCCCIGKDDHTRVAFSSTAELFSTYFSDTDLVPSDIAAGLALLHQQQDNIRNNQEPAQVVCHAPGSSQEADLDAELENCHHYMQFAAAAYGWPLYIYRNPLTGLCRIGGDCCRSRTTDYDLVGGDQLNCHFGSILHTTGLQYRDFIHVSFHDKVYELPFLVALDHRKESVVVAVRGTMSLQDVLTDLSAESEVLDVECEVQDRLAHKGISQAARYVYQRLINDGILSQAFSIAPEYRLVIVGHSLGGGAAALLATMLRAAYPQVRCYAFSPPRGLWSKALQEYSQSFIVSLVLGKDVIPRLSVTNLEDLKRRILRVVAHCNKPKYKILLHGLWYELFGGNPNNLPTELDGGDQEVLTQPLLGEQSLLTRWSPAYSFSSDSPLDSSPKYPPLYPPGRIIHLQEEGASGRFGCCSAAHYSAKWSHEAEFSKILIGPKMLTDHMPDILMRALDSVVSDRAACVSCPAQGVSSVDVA
# hiPSC survival – enhancers of single-cell hiPSC survival, primary screen, ATPlite luminescence; AID 602274, 2012; actives 0.044% (n = 360,000); survival enhancement, % at 20 µM; 100% = ROCK inhibitor wells, 0% = DMSO; in the data active = survival enhancement above about 18%;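 also: cells exposed to compounds for 16 hours before the ATP read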
# MT1-MMP act inh – blockers of MT1-MMP proenzyme processing, primary screen, HT1080 RFP-PRO-GFP cells, GFP/RFP fluorescence; AID 651647, 2012; GFP/RFP ratio change, % at 20 µM; actives 0.061% (n = 360,000); GFP/RFP ratio fluorescence, overnight; percent of plate control window, DMSO zero;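 active = GFP/RFP ratio change of at least 30% with cell ATP level not reduced by more than half and red fluorescence within 50% of control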
#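 Read-out: GFP/RFP fluorescence ratio; Test system: RFP-PRO-GFP reporter HT1080 cells; Compound dosing: single-point 20 µM compound, 1% DMSO; Times: overnight compound exposure at 37 °C.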
# Starred values were filed as active, the others as inactive; / = not tested or not shown.
SMILES,FAS TE block,SKN-1 block,DAGLB inh,hiPSC survival,MT1-MMP act inh
COc1ccccc1C1CC(c2cccc(NS(C)(=O)=O)c2)=NN1S(=O)(=O)c1ccccc1 (centres undefined),7,37*,-1,0,-11
O=C(CCc1ccccc1)NC1CCSC1=O (centres undefined),-2,47*,0,-2,2
Cc1ccc(C(=O)OCc2cc(=O)n3ccsc3n2)s1,1,-1,-1,18*,-2
CCOC(=O)SC1=N/C(=C\c2ccc(N(C)C)cc2)C(=O)S1,-7,41*,6,6,-44
Cc1c(C(=O)OCC(=O)Nc2ccc(C(N)=O)cc2)cccc1[N+](=O)[O-],-7,-8,0,22*,1
c1ccc2nc(-c3ccc(-n4ccnc4)cc3)ccc2c1,2,66*,0,0,5
O=C1C(NS(=O)(=O)c2ccccc2)=C(N2CCN(c3ccc(F)cc3)CC2)C(=O)c2ccccc21,26,8,27,0,14
COCCCn1c(SCC(=O)NC(C)C)nnc1-c1ccccc1,-21,36*,3,5,-2
CCOc1cc(/C=C2\N=C(SC)SC2=O)cc([N+](=O)[O-])c1OC(C)=O,3,23,10,-1,0
O=C(Nc1ccc(Cl)cc1Cl)C1=Cc2ccccc2OC1,15,37*,-22,-4,-4
Cc1ccc(SCCNC(=O)/C=C/c2cccc([N+](=O)[O-])c2)cc1,46,-3,-1,1,2
Cn1c(=O)c(-c2ccccc2)nn2c3ccccc3nc12,-1,-2,-5,-3,-7
O=C1C=CC(=O)c2c(O)c(N3CCN(CCO)CC3)c(Cl)c(O)c21,1,32,4,2,-6
CC1Cc2ccccc2N1C(=O)C1CCN(S(=O)(=O)Cc2ccccc2)CC1 (centres undefined),2,32*,-3,5,3
CCNc1c(C(=O)O)ccc2c1C(=O)c1ccccc1C2=O,-5,14,4,0,16
Cc1ccc2nc(-c3ccc(NC(=S)NC4CC(C)(C)NC(C)(C)C4)cc3)sc2c1,-51,84*,1,-3,-6
CCN(CC)C(=O)c1cccc(-c2csc(C(O)c3cccc(Cl)c3)n2)c1 (centres undefined),8,-3,/,-2,-4
C[C@@H]1CN([C@H](C)CO)C(=O)CCCn2cc(nn2)CO[C@H]1CN(C)S(=O)(=O)c1ccc2ccccc2c1,-9,-7,0,2,-4
CCn1cc(C(=O)NCCCN(C)c2ccccc2)c(=O)c2cc(S(=O)(=O)N(C)C)ccc21,32,-7,3,2,2
CCCC(C)NC(=O)c1cc(C(=O)OC)cc([N+](=O)[O-])c1 (centres undefined),20,-5,-2,5,19
C(=N\Nc1nc(-c2ccccc2)cs1)/c1ccco1,-4,47*,0,0,-1
COc1ccc(CCN2CN(S(=O)(=O)c3ccc(C)cc3)c3nc4ccccc4nc32)cc1OC,22,-4,0,1,-16
CCOC(=O)C1(C)CCCN(C(=O)c2cccs2)C1 (centres undefined),0,9,/,6,0
Clc1ccc(-c2csc(N/N=C/c3ccco3)n2)cc1,24,91*,-3,1,0
COC(=O)c1ccc(S(=O)(=O)N2CCCCCC2)cc1,1,35*,-6,-2,-2
SMILES,FAS TE block,SKN-1 block,DAGLB inh,hiPSC survival,MT1-MMP act inh
Cc1cccc(-c2cc3nc4c(c(N5CCC6(CC5)OCCO6)n3n2)CCCC4)c1,30,12,-2,-2,-1
CN(C)C(=O)c1cccc(-c2cccc3nccn23)c1,-7,0,/,2,-8
CN(CCc1ccccc1)C(=O)c1cccc(NC(=O)Cc2cccc(NC(=O)C3CCCN(S(=O)(=O)c4cccc([N+](=O)[O-])c4)C3)c2)c1 (centres undefined),48,2,-1,-2,0
Cc1nn(CCC(=O)O)c2nc(-c3cccnc3)cc(C(F)(F)F)c12,-3,-7,-2,0,6
COc1ccc2c3c(cccc13)N(C)N=C2C,-14,41*,0,1,-38
COc1cc2c(cc1OC)[C@@H](NC(=O)CCc1ccccc1)[C@H](OCc1ccccc1)C2,8,35*,-2,2,5
CCCS(=O)(=O)NC(=O)C1(C)CCN(C(=O)c2cccc(C)c2C)C1 (centres undefined),-4,35*,/,3,/
Cc1c(C(=O)/C=C/c2cccs2)oc2ccc(F)cc12,10,52*,-17,-2,-10
NS(=O)(=O)c1ccc(CCNC(=O)CNC(=O)c2ccc(Br)o2)cc1,-6,5,0,0,3
Cc1ccc(-c2csc(NC(=O)c3ccno3)n2)cc1,1,37*,7,0,-2
CC(C)Oc1ccccc1/C=N/Nc1ccccc1[N+](=O)[O-],24,4,26,4,7
O=[N+]([O-])c1ccc(CN2CCN(c3ccccc3)CC2)o1,-3,-20,-1,-1,2
COc1ccc2nc(NC(=O)C3CCN(S(=O)(=O)c4cccs4)CC3)sc2c1,41,13,-3,-1,-17
Fc1ccc(-n2cc(-c3ccccc3)c3c(N4CCOCC4)ncnc32)cc1,26,-2,0,1,-16
O=C(NCC1CC1)c1ccc(-c2cn[nH]c2)c2ccoc12,-5,35*,/,43*,0
CCCCCCCCCC(=O)N[C@@H]1c2cc(OC)c(OC)cc2C[C@H]1OCc1ccccc1,-2,7,0,-2,4
CC(=O)N=C1SC2CS(=O)(=O)CC2N1c1cccc(Cl)c1Cl (centres undefined),-2,40*,1,-1,4
O=C1[C@H]2[C@@H](c3ccc(F)cc3)N3C(=O)N(c4cccc(Cl)c4)C(=O)[C@@]3(Cc3ccccc3)[C@H]2C(=O)N1C1CCCCC1,72*,-2,-10,-1,-3
O=[N+]([O-])c1ccc(CN2CCCCCC2)cc1,-3,11,1,2,-1
CC1(C(=O)Nc2cccnc2)Cc2c(-c3cccc(C(F)(F)F)c3)ccnc2O1 (centres undefined),5,13,/,-1,-4
Nc1ccccc1C(=O)NNc1c2ccccc2nc2ccccc12,6,14,14,0,18
CCc1nc2ccc(C(=O)NCCN3CCOCC3)cn2c1N(C)Cc1ccc(OC)cc1,-1,11,/,1,-5
Clc1ccc2oc(-c3ccccn3)nc2c1,-16,39*,-3,-6,-18
CN(CC(=O)NCCc1ccccc1)S(=O)(=O)c1ccc(Br)s1,3,37*,-3,0,5
CN(C)CCCNc1cc(C(C)(C)C)nc2c(-c3ccc(Cl)cc3)cnn12,33,41*,0,-1,-7

# From PubChem
